Experimental data as given in paper PMC10825549 (JID Innovations, 2023).

How the values were obtained:
TXK = TXK (Homo sapiens, UniProt P42681); assay: IC50 for kinases of potential cross-over; format: biochemical
HPK1 (MAP4K1) = HPK1 (MAP4K1) (Homo sapiens, UniProt Q92918); assay: IC50 for kinases of potential cross-over; format: biochemical
MARK1 = MARK1 (Homo sapiens, UniProt Q9P0L2); assay: IC50 for kinases of potential cross-over; format: biochemical
MKNK1/MNK1 = MKNK1/MNK1 (Homo sapiens, UniProt Q9BUB5); assay: IC50 for kinases of potential cross-over; format: biochemical
FLT4 (VEGFR3) = FLT4 (VEGFR3) (Homo sapiens, UniProt P35916); assay: IC50 for kinases of potential cross-over; format: biochemical
LRRK2 = LRRK2 (Homo sapiens, UniProt Q5S007); assay: IC50 for kinases of potential cross-over; format: biochemical
Jak1/3 = assay: Inhibition of IL-2-induced STAT phosphorylation in PBMCs; format: cell-based, human
Outline: (§1)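 Ficoll-isolated human PBMCs, cryopreserved, thawed into RPMI/10% heat-inactivated FBS assay medium, 200,000 cells/well. Serially diluted test compound (final 20 μM to 2 × 10−6 μM) or 0.1% DMSO vehicle preincubated 1 h at 37 °C. Cytokine then added for 5–10 min, followed by 30 min shaking at 4 °C and lysis. Phospho-STAT5/STAT4 by MSD immunoassay, phospho-STAT1 by ELISA. IC50 reported as mean ± SD.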

Jak2/TYK2 = assay: Inhibition of IL-12-induced STAT phosphorylation in PBMCs; format: cell-based, human
Outline: as §1

[1] = Metabolic stability in liver microsomes; format: in vitro ADME; details: dog
Outline: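 Test compound from 1 mM DMSO solution preincubated 5 min with dog, human, monkey, rat or minipig liver microsomes. NADPH (10 mM) then added. Reactions stopped at 0, 5, 15 and 30 min with 0.05% formic acid in acetonitrile containing loperamide internal standard. Supernatants analysed by LC-MS/MS; n = 1 per microsome species.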

CYP2C8 = CYP2C8 (Homo sapiens, UniProt P10632); assay: Cytochrome P450 phenotyping; format: in vitro ADME; details: recombinant human CYP2C8; with NADPH; 60 minutes; n = 1
Outline: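 Recombinant human CYPs prepared at CYP1A2 200 nM, CYP2B6/2C8 250 nM, CYP2C9 100 nM, CYP2D6 50 nM. Test compound added as 2 μM DMSO dosing solution on ice. Plate prewarmed, then 8 mM NADPH solution or blank buffer added. Incubation 60 min (1A2, 2B6, 2C8) or 30 min (2C9, 2D6). Stopped with acetonitrile plus internal standard; supernatant by LC-MS/MS; n = 1.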

minipig = assay: 7-day minipig study: dermal tolerability; format: in vivo; details: 2% solution applied to the skin for 7 consecutive days
Outline: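 Each minipig (1 male, 1 female) received topical test compound and matching placebo formulations once daily on designated skin areas. Animals were checked daily for clinical signs. Application sites were scored for dermal irritation by a modified Draize procedure.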

[2] = 28-day minipig repeat exposure study: toxicokinetics; format: in vivo; details: for concentration at 0 h / concentration at 0.5 h / concentration at 1 h / concentration at 2 h / concentration at 4 h / concentration at 8 h / concentration at 12 h / concentration at 24 h: both, plasma, topical; for concentration in the skin: terminal sacrifice (day 28)
Outline: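 Topical solution applied to minipigs once daily for 28 days at 0, 40, 80 or 160 mg/day, left on skin 20–22 h, then wiped with moist towel. Jugular blood collected days 1 and 28, pre-dose and ~0.5, 1, 2, 4, 8, 12, 22 h after application, after IM acepromazine 0.2–0.4 mg/kg. Pigs nonfasted; K2 EDTA plasma; validated LC-MS/MS.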

[3] = Homo sapiens, PBMC, read-out: IC50 Mean ± SD

Sequence of LRRK2 (Q5S007 whole entry): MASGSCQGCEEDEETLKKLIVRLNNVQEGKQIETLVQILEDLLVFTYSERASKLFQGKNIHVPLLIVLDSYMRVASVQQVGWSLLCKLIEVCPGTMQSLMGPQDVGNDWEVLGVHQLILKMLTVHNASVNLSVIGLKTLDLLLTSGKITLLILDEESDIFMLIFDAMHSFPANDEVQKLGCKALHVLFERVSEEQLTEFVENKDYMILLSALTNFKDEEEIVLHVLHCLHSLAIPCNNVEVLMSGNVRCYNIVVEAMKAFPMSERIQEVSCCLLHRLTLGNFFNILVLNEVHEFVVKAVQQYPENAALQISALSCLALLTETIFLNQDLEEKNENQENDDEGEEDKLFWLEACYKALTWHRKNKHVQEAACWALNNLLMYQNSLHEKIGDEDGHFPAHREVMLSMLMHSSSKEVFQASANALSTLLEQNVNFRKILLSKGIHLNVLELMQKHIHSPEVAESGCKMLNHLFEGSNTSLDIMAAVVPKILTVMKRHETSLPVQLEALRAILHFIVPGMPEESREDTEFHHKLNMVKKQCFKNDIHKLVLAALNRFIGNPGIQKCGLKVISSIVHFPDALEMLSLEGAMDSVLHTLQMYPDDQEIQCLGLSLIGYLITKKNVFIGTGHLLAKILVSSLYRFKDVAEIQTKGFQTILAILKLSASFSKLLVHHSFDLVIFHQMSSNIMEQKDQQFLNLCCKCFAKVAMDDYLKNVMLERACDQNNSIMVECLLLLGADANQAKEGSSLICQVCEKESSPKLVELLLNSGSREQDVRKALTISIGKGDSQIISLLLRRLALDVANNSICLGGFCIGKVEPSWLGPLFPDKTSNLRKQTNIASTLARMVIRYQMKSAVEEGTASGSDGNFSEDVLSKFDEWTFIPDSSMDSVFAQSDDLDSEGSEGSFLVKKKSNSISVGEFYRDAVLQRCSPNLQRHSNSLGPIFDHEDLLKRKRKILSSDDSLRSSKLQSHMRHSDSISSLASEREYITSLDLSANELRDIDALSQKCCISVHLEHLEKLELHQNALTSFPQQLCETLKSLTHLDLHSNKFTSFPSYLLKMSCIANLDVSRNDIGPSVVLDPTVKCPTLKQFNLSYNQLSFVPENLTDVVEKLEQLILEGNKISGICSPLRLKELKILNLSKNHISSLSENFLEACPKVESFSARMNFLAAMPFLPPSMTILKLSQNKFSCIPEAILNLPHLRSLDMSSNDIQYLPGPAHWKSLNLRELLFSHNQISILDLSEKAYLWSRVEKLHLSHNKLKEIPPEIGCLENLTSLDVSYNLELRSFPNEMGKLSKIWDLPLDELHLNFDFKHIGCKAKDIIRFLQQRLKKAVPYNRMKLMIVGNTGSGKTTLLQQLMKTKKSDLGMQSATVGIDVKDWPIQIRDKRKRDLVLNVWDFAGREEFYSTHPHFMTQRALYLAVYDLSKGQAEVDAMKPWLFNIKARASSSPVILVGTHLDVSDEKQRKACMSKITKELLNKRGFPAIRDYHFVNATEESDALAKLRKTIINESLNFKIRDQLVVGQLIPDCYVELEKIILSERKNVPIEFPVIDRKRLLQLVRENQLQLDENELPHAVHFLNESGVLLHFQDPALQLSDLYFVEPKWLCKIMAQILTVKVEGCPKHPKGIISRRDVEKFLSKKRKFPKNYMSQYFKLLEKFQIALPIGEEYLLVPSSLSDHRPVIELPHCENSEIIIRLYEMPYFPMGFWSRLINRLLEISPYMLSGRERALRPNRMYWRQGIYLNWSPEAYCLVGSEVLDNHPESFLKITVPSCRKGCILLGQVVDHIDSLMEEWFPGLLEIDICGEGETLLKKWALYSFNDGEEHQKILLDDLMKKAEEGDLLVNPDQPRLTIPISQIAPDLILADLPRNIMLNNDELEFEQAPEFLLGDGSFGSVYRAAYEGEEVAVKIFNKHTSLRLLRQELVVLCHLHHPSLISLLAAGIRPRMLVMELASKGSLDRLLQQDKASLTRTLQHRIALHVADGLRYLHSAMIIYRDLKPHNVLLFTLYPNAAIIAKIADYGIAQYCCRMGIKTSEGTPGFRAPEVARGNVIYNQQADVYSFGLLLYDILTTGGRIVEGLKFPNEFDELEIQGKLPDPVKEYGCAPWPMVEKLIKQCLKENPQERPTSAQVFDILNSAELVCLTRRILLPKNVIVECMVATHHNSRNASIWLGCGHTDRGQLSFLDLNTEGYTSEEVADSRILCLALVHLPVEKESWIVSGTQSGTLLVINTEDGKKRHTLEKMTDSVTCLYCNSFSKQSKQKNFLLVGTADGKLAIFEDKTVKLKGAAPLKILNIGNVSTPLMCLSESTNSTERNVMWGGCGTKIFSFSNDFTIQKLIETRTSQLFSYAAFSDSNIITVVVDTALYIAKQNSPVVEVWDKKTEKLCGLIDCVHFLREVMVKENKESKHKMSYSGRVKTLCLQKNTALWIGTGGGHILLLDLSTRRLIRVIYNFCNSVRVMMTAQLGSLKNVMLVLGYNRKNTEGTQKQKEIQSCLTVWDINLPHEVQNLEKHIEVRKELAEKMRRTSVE
Sequence of TXK (P42681 whole entry): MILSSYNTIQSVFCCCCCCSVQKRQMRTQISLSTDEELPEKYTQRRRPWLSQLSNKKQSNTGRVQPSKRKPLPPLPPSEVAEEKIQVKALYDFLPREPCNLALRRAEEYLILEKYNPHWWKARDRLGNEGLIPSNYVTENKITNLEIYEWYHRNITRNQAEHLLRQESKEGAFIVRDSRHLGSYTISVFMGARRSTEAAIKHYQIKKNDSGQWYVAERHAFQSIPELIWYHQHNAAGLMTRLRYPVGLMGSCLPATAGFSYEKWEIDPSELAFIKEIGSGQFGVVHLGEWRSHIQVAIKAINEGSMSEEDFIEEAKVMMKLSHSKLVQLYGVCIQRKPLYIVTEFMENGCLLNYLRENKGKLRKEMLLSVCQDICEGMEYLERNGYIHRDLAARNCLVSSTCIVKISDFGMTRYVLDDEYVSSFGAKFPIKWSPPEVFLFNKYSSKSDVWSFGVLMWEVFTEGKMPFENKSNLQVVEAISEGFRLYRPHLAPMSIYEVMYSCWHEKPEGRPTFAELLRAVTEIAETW
Sequence of MARK1 (Q9P0L2 whole entry): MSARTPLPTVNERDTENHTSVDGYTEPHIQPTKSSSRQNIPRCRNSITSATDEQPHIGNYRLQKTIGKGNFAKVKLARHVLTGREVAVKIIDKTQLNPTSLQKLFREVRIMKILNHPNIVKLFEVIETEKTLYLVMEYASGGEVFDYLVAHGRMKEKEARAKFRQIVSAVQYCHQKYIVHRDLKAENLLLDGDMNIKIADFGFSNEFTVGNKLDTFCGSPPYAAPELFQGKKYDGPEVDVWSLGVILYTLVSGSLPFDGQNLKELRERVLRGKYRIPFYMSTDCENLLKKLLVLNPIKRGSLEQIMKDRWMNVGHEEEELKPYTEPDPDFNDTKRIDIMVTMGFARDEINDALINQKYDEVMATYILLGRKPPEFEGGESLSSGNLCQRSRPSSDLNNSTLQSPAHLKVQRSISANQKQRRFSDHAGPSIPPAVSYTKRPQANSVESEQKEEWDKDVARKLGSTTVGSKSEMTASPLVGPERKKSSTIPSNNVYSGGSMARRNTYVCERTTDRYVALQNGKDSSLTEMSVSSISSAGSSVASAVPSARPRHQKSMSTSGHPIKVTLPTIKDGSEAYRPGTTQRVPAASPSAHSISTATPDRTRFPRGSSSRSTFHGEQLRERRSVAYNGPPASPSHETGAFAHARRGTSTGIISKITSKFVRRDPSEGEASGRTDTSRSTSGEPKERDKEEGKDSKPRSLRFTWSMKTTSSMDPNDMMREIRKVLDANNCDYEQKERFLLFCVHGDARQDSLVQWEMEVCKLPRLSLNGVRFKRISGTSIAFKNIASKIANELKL
Sequence of MKNK1/MNK1 (Q9BUB5 whole entry): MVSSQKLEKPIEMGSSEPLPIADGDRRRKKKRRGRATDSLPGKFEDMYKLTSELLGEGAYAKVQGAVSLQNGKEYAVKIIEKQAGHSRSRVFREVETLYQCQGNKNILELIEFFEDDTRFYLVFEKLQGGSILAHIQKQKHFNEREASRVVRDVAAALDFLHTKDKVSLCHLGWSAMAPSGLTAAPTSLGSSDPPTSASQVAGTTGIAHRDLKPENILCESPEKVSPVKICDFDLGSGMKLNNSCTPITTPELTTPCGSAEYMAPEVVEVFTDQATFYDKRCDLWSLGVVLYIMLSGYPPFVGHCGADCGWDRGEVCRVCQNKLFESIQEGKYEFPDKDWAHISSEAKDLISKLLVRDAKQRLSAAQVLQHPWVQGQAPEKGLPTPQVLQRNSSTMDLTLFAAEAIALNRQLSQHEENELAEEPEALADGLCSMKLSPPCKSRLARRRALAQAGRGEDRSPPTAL
Sequence of CYP2C8 (P10632 whole entry): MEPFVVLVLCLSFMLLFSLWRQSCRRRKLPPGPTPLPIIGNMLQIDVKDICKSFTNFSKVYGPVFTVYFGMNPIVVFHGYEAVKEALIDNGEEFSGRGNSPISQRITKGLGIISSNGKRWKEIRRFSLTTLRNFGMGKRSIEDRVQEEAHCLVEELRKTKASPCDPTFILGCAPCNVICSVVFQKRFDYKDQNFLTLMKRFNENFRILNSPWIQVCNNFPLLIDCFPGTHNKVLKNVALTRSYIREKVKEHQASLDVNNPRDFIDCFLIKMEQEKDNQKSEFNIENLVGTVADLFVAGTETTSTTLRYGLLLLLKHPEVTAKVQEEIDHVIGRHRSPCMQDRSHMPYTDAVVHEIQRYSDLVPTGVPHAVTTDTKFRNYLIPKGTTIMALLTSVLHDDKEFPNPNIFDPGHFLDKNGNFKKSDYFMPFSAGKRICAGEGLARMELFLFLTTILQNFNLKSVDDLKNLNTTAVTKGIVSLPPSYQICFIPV

CCOC(=O)c1cnc2[nH]ccc2c1N[C@@H]1CCCN(C(=O)CC#N)C1 [ATI-1777, ethyl (R)-4-((1-(2-cyanoacetyl)piperidin-3-yl)amino)-1H-pyrrolo[2,3-b]pyridine-5-carboxylate]
IC50 (TXK): 351 nM | Fold Selectivity (TXK; TXK vs Jak1 (= 1)): 234 fold | IC50 (HPK1 (MAP4K1)): 285 nM | Fold Selectivity (HPK1 (MAP4K1); HPK1 (MAP4K1) vs Jak1 (= 1)): 190 fold | IC50 (MARK1): 1250 nM | Fold Selectivity (MARK1; MARK1 vs Jak1 (= 1)): 833 fold | IC50 (MKNK1/MNK1): 584 nM | Fold Selectivity (MKNK1/MNK1; MKNK1/MNK1 vs Jak1 (= 1)): 389 fold | IC50 (FLT4 (VEGFR3)): 113 nM | Fold Selectivity (FLT4 (VEGFR3); FLT4 (VEGFR3) vs Jak1 (= 1)): 75 fold | IC50 (LRRK2): 48 nM | Fold Selectivity (LRRK2; LRRK2 vs Jak1 (= 1)): 32 fold | IC50 (Jak1/3; [3]): 19 ± 6 nM | Fold Jak1/3 (Jak1/3; IL-2, Jak1/3 (reference)): 1.0 fold | IC50 (Jak2/TYK2; [3]): 898 ± 178 nM | Fold Jak1/3 (Jak2/TYK2; IL-12, Jak2/TYK2 vs Jak1/3): 47.3 fold | CLint scaled [1]: 198 mL/min/kg | microsomal CLint [1]: 46 µL/min/mg | half-life ([1]; T1/2, Study 1, n = 1): 17.4 min | half-life ([1]; T1/2, Study 2, n = 1): 30 min | Percentage Remaining (CYP2C8): 41.2% | clinical observations and clinical pathology parameters (minipig): no adverse clinical observations or changes in clinical pathology parameters | quantifiable plasma concentrations ([2]; 160 mg group, day 28, all pigs): < 6.26 ng/mL | plasma concentrations when quantifiable ([2]; 40 and 80 mg/day, days 1 and 28, nonquantifiable in most pigs): ≤ 4.94 ng/mL | concentration at 0 h ([2]; 40 mg/day): 0.34 ng/mL | concentration at 0.5 h ([2]; 40 mg/day): 0.143 ng/mL | concentration at 1 h ([2]; 40 mg/day): 0.0685 ng/mL | concentration at 2 h ([2]; 40 mg/day): 0.108 ng/mL | concentration at 4 h ([2]; 40 mg/day): 0.121 ng/mL | concentration at 8 h ([2]; 40 mg/day): 0 ng/mL | concentration at 12 h ([2]; 40 mg/day): 0 ng/mL | concentration at 24 h ([2]; 40 mg/day): 0 ng/mL | concentration at 0 h ([2]; 80 mg/day): 0.118 ng/mL | concentration at 0.5 h ([2]; 80 mg/day): 0.647 ng/mL | concentration at 1 h ([2]; 80 mg/day): 0.0995 ng/mL | concentration at 2 h ([2]; 80 mg/day): 0.197 ng/mL | concentration at 4 h ([2]; 80 mg/day): 0.193 ng/mL | concentration at 8 h ([2]; 80 mg/day): 0.173 ng/mL | concentration at 12 h ([2]; 80 mg/day): 0.823 ng/mL | concentration at 24 h ([2]; 80 mg/day): 0 ng/mL | concentration at 0 h ([2]; 160 mg/day): 1.82 ng/mL | concentration at 0.5 h ([2]; 160 mg/day): 0.479 ng/mL | concentration at 1 h ([2]; 160 mg/day): 1.14 ng/mL | concentration at 2 h ([2]; 160 mg/day): 1.12 ng/mL | concentration at 4 h ([2]; 160 mg/day): 0.755 ng/mL | concentration at 8 h ([2]; 160 mg/day): 0.684 ng/mL | concentration at 12 h ([2]; 160 mg/day): 1.02 ng/mL | concentration at 24 h ([2]; 160 mg/day): 0.0569 ng/mL | concentration in the skin ([2]; females): ≥ 1960 ng/g | concentration in the skin ([2]; males): ≥ 4280 ng/g
